OX1R antag-1: antagonists of human orexin 1 receptor (OX1R); Orexin/Hypocretin receptor type 1 (Homo sapiens), O43613; OX1R-expressing cells, FRET antagonist read-out; inhibition, % at 6.6 µM; 1.8% of 330,000 active; in the data active = inhibition mostly above about 38%, no sharp cut-off; inactive = mostly below about 40%
CHO parental Ca: ATP-evoked calcium signal inhibitors, parental CHO, primary screen, counter-screen for OX1R antagonist project, cell-based, fluorescence, Fluo-8 calcium dye. inhibition, % at 5.6 µM. AID 463079, 2010. 0.63% of 330,000 active. parental CHO-K1, ATP-induced calcium, Fluo-8 fluorescence;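 active = inhibition above that plate's mean sample inhibition plus 3 SD, cut at about 26% in these data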
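Assay system: parental CHO cells; Read-out basis: percent inhibition of ATP-evoked calcium rise, normalized to controls; Benchmarks: ATP and no-ATP DMSO wells; Compound dosing: single nominal dose of 5.6 µM per compound; Signal: Fluo-8 calcium dye fluorescence; Also added: ATP as calcium-mobilizing challenge; Repeats: singlicate.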
OX1R antag-2: OX1R (HCRTR1) antagonists, primary screen, fluorescence, CHO/OX1R cells, Fluo-8 calcium, orexin A; Orexin/Hypocretin receptor type 1 (Homo sapiens), O43613; Fluo-8 calcium fluorescence; inhibition, % at 5 µM; 0.43% of 330,000 active; AID 434989, 2010;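 active = inhibition above its plate's threshold, mean inhibition of all tested compounds on the plate plus 3 SD, cut at about 37% in these data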
GPR7 antag: GPR7 receptor antagonists, primary screen, cell-based, fluorescence, single concentration | GPR7-expressing cells, fluorescence antagonist assay | inhibition, % at 4.4 µM | 1.1% of 290,000 active | AID 1861, 2009; in the data active = inhibition above about 16%, passing the limit was not always enough;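 also: cells stimulated with the agonist NPW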
Target sequence (P48145 whole entry, looked up): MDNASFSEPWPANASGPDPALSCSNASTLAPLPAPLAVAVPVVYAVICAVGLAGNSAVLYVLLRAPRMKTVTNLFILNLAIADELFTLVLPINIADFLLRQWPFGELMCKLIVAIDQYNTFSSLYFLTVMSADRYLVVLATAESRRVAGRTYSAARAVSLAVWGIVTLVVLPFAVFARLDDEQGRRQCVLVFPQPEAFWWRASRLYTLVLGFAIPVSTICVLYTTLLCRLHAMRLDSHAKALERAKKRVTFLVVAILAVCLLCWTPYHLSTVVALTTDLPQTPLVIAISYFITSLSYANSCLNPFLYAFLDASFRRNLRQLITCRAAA
TAAR1 antag: human TAAR1 antagonists, primary screen, Fluo-8 calcium fluorescence, CHO RD-HGA16 cells; Trace amine-associated receptor 1 (Homo sapiens), Q96RJ0; antagonist; inhibition, % at 3 µM; 1.5% of 360,000 active; AID 624466, 2012;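 active = inhibition above a per-plate cutoff, the mean inhibition of test compounds on that plate plus 3 SD, cut at about 49% in these data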
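Test system – hTAAR1-expressing CHO RD-HGA16 cells, Gα16-coupled · Reagent – β-PEA at EC80 concentration, post-compound challenge · Compound dosing – 3 µM, single point · Timing – 140 s kinetic read after compound, 140 s after agonist · Detection – Fluo-8 intracellular calcium dye fluorescence, real-time kinetic reads · Control set – DMSO and EC80 PEA controls · Repeats – n of 1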
TAAR1 agonist: human TAAR1 agonists, primary screen, Fluo-8 calcium fluorescence, CHO RD-HGA16 cells. activation, % at 3 µM. 0.99% of 360,000 active. vehicle wells 0%, saturating PEA agonist 100%. Trace amine-associated receptor 1 (Homo sapiens), Q96RJ0;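 active = activation above the mean activation of all test compounds in the run plus 3 SD, cut at about 38% in these data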
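Test system: RD-HGA16 (CHO) cells co-expressing Gα16 and hTAAR1 / Benchmarks: DMSO vehicle as 0%, PEA at EC100 as 100% / Repeats: no replicates (n 1) / Measure: % activation from peak over basal fluorescence ratio, DMSO-to-PEA scaled / Timing: 17-24 h plating, Fluo-8 75 min 37 °C, 30 min RT / Technique: kinetic Fluo-8 calcium fluorescence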
TAAR1 ag confirm: human TAAR1 agonists, retest of hits, confirmation, Fluo-8 calcium fluorescence, CHO RD-HGA16 cells; shares compounds with TAAR1 agonist; scaled: DMSO 0%, maximal phenethylamine 100%; activation, % at 3 µM; 82% of 2,400 active;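 active = activation above a cutoff set at the run's mean compound activation plus 3 SD, cut at about 39% in these data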
Ga16 ag counter: nonselective calcium mobilization agonists, CHO-Ga16 cells, counter-screen for hTAAR1 agonist project, cell-based, fluorescence, CHO-Ga16 parental line. shares compounds with TAAR1 agonist. Fluo-8 calcium fluorescence; normalized to maximal ATP response, DMSO zero. activation, % at 3 µM. 50% of 2,400 active;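 active = activation above the run cutoff, the mean activation over all tested wells plus 3 SD, cut at about 12% in these data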
TAAR1 desens: TAAR1 desensitization by agonist hits, confirmation, counter-screen for TAAR1 agonist project, cell-based, fluorescence, tachyphylaxis. CHO RD-HGA16 hTAAR1, Fluo-8 calcium, beta-PEA response inhibition. shares compounds with TAAR1 agonist. 46% of 2,400 active. inhibition, % at 3 µM;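 active = inhibition above the run cutoff, the mean inhibition of all test compounds plus 3 SD, cut at about 49% in these data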;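 also: beta-PEA stimulus applied at its EC80; loss of beta-PEA calcium signal after compound pretreatment read as receptor desensitization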
Ga16 nonsel ant: inhibition of ATP-evoked calcium response in CHO-Ga16 cells, counter-screen for TAAR1 agonist project, cell-based, fluorescence; AID 651952, 2012; shares compounds with TAAR1 agonist; inhibition, % at 3 µM; 39% of 2,400 active; CHO-Ga16 ATP-induced calcium, Fluo-8 fluorescence;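 active = inhibition above the plate's mean compound inhibition plus 3 SD, computed per plate, cut at about 22% in these data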
Of the large screens only hits and unclear results are named; the others gave an inactive call (follow-up assays come after a bar, where shown). Only some compounds are listed: those with a hit (about 4.6% of all), similar ones and a draw of the others.

CCOc1ccc(/C=C/C(=O)Nc2ccccc2C(F)(F)F)cc1	none
CCOC(=O)C1(Cc2ccccc2)CCN(Cc2cccc(OC)c2O)CC1	none
CCCCCCc1cc2cc(-c3nnc(-c4ccccc4O)o3)c(=O)oc2cc1O	TAAR1 agonist 48 | TAAR1 ag confirm 48 | Ga16 ag counter 46 | TAAR1 desens 59 | Ga16 nonsel ant 60
O=C1NC(c2cccs2)C(C(=O)c2ccccc2)C(O)(C(F)(F)F)N1 (centres undefined)	none
Cc1ccc(-c2csc(/C(C#N)=C(\O)CCl)n2)cc1	none (no result: OX1R antag-1, CHO parental Ca, OX1R antag-2)
COc1cc2nc(N(CCCN(C)C)C(=O)c3ccc(S(=O)(=O)N(C)C4CCCCC4)cc3)sc2cc1OC	none (no result: GPR7 antag)
O=C(NCc1ccccc1)N1CCN(c2ccc(Cl)c(Cl)c2)CC1	CHO parental Ca 42, TAAR1 antag 101, TAAR1 agonist 95 | TAAR1 ag confirm inactive | Ga16 ag counter inactive | TAAR1 desens inactive | Ga16 nonsel ant 36
COc1ccc(CCNC(=O)C2CCC(=O)N(C3CC3)C2)c(OC)c1 (centres undefined)	none
CCOC(=O)c1ccc(NC(=O)N2CCc3ccccc3C2)cc1	TAAR1 agonist 63 | TAAR1 ag confirm 48 | Ga16 ag counter 12 | TAAR1 desens 49 | Ga16 nonsel ant 24
CN1CCc2c(c3ccccc3n2C)C1	TAAR1 agonist 55 | TAAR1 ag confirm 81 | Ga16 ag counter inactive | TAAR1 desens inactive | Ga16 nonsel ant inactive
O=C(NC(=S)NNC(=O)c1ccccc1O)c1ccc(F)cc1	TAAR1 agonist 90 | TAAR1 ag confirm 55 | Ga16 ag counter 58 | TAAR1 desens inactive | Ga16 nonsel ant 22
Cc1ccc(NC(=S)N2CCc3[nH]c4ccccc4c3C2)cc1	TAAR1 antag 64, TAAR1 agonist 69 | TAAR1 ag confirm 49 | Ga16 ag counter inactive | TAAR1 desens inactive | Ga16 nonsel ant inactive
COc1ccccc1CCNC(=O)C(=O)NCC1OCCCN1S(=O)(=O)c1ccc(F)cc1C (centres undefined)	TAAR1 agonist 58 | TAAR1 ag confirm 64 | Ga16 ag counter inactive | TAAR1 desens inactive | Ga16 nonsel ant inactive
Cc1cc(C)cc(NC(=O)N2CCc3ccccc3C2)c1	TAAR1 agonist 58 (no result: OX1R antag-1, CHO parental Ca, OX1R antag-2) | TAAR1 ag confirm 67 | Ga16 ag counter inactive | TAAR1 desens inactive | Ga16 nonsel ant inactive
O=C(CSCc1cccc(Cl)c1)OCc1nc2ccsc2c(=O)[nH]1	none (no result: GPR7 antag)
CC(C)N(Cc1nccn1C)C(=O)c1cc(COc2ccc3ncccc3c2)on1	none
O=C(NCCc1ccccc1)C(=O)NCC1OCCN1S(=O)(=O)c1cc(F)ccc1F (centres undefined)	TAAR1 agonist 52 | TAAR1 ag confirm 69 | Ga16 ag counter inactive | TAAR1 desens 58 | Ga16 nonsel ant 34
